Reference: article PMC5771882 (Biochemistry, 2017)

Assays:
HSP70-1A/B = HSP70-1A/B (Homo sapiens, UniProt P0DMV8); experiment: LC–MS quantitative chemical proteomic assay; type: binding; conditions: ATP 1 mM
recombinant DGKα [1] = biological target: T1, recombinant DGKα (Rattus norvegicus, UniProt P51556); experiment: LC–MS quantitative chemical proteomic assay; type: binding
BRAF = BRAF (Homo sapiens, UniProt P15056); experiment: LC–MS quantitative chemical proteomic assay; type: binding; conditions: ATP 1 mM
Sequence of BRAF (P15056 whole entry): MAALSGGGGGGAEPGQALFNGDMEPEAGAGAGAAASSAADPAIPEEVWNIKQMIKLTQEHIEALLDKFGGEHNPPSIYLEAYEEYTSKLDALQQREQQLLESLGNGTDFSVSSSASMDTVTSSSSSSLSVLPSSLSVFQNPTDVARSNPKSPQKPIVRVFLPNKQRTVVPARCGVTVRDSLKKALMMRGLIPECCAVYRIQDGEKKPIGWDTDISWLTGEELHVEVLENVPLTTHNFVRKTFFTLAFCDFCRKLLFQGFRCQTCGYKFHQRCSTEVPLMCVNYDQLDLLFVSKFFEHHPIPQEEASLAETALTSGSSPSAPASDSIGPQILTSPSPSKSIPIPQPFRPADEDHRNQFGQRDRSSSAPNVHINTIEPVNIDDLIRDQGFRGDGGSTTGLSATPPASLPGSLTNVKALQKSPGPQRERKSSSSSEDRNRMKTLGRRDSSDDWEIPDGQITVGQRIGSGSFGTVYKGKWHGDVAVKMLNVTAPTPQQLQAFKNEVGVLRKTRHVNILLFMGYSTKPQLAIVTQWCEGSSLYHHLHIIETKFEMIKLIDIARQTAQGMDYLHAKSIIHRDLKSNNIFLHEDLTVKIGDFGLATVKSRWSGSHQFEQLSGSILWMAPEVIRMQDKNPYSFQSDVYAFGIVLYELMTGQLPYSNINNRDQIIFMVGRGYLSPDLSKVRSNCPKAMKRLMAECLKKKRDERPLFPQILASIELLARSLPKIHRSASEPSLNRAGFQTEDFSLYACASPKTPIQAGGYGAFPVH

recombinant DGKα [2] = biological target: T1, recombinant DGKα; experiment: DAG phosphorylation substrate assay; type: biochemical; conditions: DGKα-overexpressed HEK293T soluble proteomes
In short: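 IC50 derived from a dose–response curve of DAG phosphorylation by recombinant DGKα across a range of test compound concentrations. Data are means ± standard error of the mean of two biological replicates, and a 95% confidence interval is given for the IC50.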

T1 sequence (P51556 whole entry): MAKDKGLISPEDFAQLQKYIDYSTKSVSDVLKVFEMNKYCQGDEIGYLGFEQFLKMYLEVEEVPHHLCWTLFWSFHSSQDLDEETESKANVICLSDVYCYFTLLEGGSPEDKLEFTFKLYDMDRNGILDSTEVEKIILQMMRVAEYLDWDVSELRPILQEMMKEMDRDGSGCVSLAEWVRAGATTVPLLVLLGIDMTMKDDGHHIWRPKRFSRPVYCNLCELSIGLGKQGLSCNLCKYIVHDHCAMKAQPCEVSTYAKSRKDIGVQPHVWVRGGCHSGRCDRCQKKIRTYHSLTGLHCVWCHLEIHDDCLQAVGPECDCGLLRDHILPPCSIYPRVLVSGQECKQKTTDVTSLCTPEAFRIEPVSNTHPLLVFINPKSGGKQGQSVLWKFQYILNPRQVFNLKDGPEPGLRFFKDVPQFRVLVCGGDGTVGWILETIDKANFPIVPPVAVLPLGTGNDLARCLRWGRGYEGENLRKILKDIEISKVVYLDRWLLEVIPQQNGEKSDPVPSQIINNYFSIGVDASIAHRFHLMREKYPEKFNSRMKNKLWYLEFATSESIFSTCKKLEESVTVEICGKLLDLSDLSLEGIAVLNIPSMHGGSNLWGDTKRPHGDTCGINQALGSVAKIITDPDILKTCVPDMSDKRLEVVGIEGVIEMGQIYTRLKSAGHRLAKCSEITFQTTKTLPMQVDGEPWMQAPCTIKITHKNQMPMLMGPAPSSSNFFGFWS
Sequence of HSP70-1A/B (P0DMV8 whole entry): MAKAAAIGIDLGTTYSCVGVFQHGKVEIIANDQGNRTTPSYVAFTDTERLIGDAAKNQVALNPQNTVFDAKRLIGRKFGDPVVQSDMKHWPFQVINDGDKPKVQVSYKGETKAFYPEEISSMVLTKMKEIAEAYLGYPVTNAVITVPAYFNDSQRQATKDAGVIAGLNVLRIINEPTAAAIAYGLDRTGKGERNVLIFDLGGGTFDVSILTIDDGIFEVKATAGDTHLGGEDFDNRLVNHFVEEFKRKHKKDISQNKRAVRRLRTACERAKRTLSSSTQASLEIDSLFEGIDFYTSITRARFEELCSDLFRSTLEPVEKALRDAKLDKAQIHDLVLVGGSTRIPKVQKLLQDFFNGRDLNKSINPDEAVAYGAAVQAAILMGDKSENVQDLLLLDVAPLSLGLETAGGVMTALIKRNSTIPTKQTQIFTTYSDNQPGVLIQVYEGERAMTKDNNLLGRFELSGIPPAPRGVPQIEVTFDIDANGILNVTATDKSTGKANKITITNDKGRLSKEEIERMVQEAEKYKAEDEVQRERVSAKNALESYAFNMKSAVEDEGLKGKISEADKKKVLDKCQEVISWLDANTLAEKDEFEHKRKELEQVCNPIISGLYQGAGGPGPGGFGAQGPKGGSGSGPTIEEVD

Structure (SMILES) | SILAC ratio (SR), HSP70-1A K56/HSP70-1B K56 (HSP70-1A/B) | blockade of probe labeling at primary ATP-binding sites (DAGKc/DAGKa) (recombinant DGKα [1]; RLM001 10 mM, ATP 1 mM) | SILAC ratio (SR), C1-binding site (recombinant DGKα [1]; free ATP (1 mM)) | SILAC ratio (SR), BRAF (BRAF) | blockade of recombinant DGKα catalytic activity (recombinant DGKα [2])
Nc1ncnc2c1ncn2[C@@H]1O[C@H](COP(=O)(O)OP(=O)(O)OP(=O)(O)O)[C@@H](O)[C@H]1O [ATP] | > 5 | near-complete blockade of probe labeling | ~ 2 | > 5 | 
Cc1nc2sccn2c(=O)c1CCN1CCC(=C(c2ccccc2)c2ccc(F)cc2)CC1 [R59022] |  |  |  |  | blockade of catalytic activity
Cc1nc2sccn2c(=O)c1CCN1CCC(=C(c2ccc(F)cc2)c2ccc(F)cc2)CC1 [ritanserin] |  |  |  |  | blockade of catalytic activity
